Consider 25 compounds from PubChem BioAssay AID624466 (The Scripps Research Institute Molecular Screening Center, 2012).

Among all 360,000 compounds or so, about 5,400 (1.5%) were called active.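 How the source made its calls: active means inhibition above a per-plate cutoff, the mean inhibition of test compounds on that plate plus 3 SD (cut at about 49% in these data); inactive means the rest.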 Only a selection was taken, and actives are over-represented in it overall.

The inhibition is the change of the read-out against control, counted positive when it falls.

Chain of Trace amine-associated receptor 1 (Homo sapiens) (Q96RJ0 whole entry, looked up): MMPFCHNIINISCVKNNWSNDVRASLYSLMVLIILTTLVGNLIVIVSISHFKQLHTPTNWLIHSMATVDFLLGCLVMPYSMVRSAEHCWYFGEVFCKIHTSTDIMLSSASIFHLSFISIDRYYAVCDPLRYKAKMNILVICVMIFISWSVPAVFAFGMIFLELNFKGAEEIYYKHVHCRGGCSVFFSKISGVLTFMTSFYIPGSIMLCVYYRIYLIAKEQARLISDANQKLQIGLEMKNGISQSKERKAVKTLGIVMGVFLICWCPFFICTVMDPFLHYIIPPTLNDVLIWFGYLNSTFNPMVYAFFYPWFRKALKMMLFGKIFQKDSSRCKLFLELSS

This assay concerns the target Trace amine-associated receptor 1 (Homo sapiens) (UniProt Q96RJ0). The experiment in a line: human TAAR1 antagonists, primary screen, Fluo-8 calcium fluorescence, CHO RD-HGA16 cells (AID 624466).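 Further: 0% = DMSO plus EC80 beta-PEA response and 100% = DMSO alone without agonist.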 To be noted: CHO RD-HGA16 TAAR1, Fluo-8 calcium fluorescence, antagonist; at 3 µM; stronger effect = higher value. The method in brief: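 Assay system: RD-HGA16 CHO cells with stable hTAAR1 and Gα16 / Reagent: EC80 β-phenethylamine stimulus / Doses: 3 µM, single point / Timing: dye loading 75 min at 37 °C, then 30 min room temperature / Measured by: Fluo-8 intracellular calcium dye fluorescence, real-time kinetic reads / Controls: vehicle wells and EC80 agonist wells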
For `N#Cc1ccc(-c2nc3cc(C#N)c(C#N)cc3nc2-c2ccccc2)cc1C#N`, the inhibition is -9.51% (inactive).

Consider `CCN(CC)CCCC(C)n1c2nc(=O)[nH]c(=O)c-2nc2cc(Cl)ccc21` (stereo not given), for which the inhibition is 72% (active).

Take `COc1ccc(C(=O)Nc2cc(S(=O)(=O)N3CCCC3)ccc2Cl)cc1`: the inhibition is 2.12% (inactive).

With `O=C(NCc1ccccc1)[C@H]1CCCN1C(=O)[C@@H]1CCCN1C(=O)c1ccc(Cl)cc1Cl`, the inhibition was -4.49% (inactive).

`COc1ccc(C2=NS(=O)(=O)N(C)C(C(=O)N(C)Cc3ccccc3)=C2)cc1`: the inhibition is 11.5% (inactive).

`CN1CCN(C(=O)c2ccc(NS(=O)(=O)c3ccccc3)cc2)CC1`: the inhibition was -8.92% (inactive).

For `CCOC(=O)c1c(N)c(C#N)nn1-c1ccccc1C(=O)OC`, the inhibition was 5.89% (inactive).

In the case of `CC(=O)c1ccc(S(=O)(=O)NCC2CCN(C(=O)C(=O)c3cccs3)CC2)cc1`, the inhibition was -6.62% (inactive).

Regarding `C=CC[C@@H](CC(=O)N[C@H](CO)Cc1ccccc1)C(=O)N[C@H](C)COC(=O)[C@@H](CC=C)Cc1ccc(F)cc1`, the inhibition is 38% (inactive).

Consider `CCC(c1nc2ccccc2[nH]1)n1c(=O)c(-c2cccs2)nc2ccccc21` (stereo not given), for which the inhibition was -2.04% (inactive).

`O=C1NC[C@@H](CCCCN2CCN(CCc3ccc(O)cc3)C(=O)C2=O)N(CC2CCCCC2)C1=O`: the inhibition was 3.12% (inactive).

In the case of `COc1ccc(NC(=O)C2=CC(c3ccc(OC)c(OC)c3)=NS(=O)(=O)N2C)cc1`, the inhibition was 52.3% (active).

Turning to `COc1ccc(CNC(=O)C(c2ccc(O)cc2)N(Cc2ccco2)C(=O)c2snc(C(N)=O)c2N)cc1` (stereo not given), the inhibition is 65% (active).

For the compound `Cc1ccccc1NC(=O)Cc1nc(COC(=O)C(C)(C)Oc2ccc(Cl)cc2)cs1`, the inhibition was 64.8% (active).

In the case of `CCc1cccc2c3c([nH]c12)C(CC)(CC(=O)O)OCC3` (stereo not given), the inhibition is -11.8% (inactive).

With `C=CC[C@H](CC(=O)N(CCO)Cc1ccccc1)C(=O)N[C@@H](COC(=O)[C@@H](CC=C)Cc1ccc(F)cc1)Cc1ccccc1`, the inhibition is 61.4% (active).

On to `Clc1ccc2nc(-c3ccccc3)nc(C(Cl)Cl)c2c1`, for which the inhibition was 2.4% (inactive).

For the compound `CCc1nc2oc3ccccc3c(=O)c2c(=O)n1Cc1ccc(OC)cc1`, the inhibition is 3.24% (inactive).

`CC(=O)Nc1ccc(NC(=O)CCN2C(=O)C3CC=CCC3C2=O)cc1` (stereo not given): the inhibition is -7.1% (inactive).

As for `CCCCc1c(-c2ccc(Br)cc2)ncn1CCc1ccccc1OC`, the inhibition was 28.2% (inactive).

`COc1ccc(NC(=O)C2=C(C)NC(=O)NC2c2ccccc2[N+](=O)[O-])cc1` (stereo not given): the inhibition was 1.55% (inactive).

Turning to `CC(=O)c1ccc(NC(=O)c2cc(-c3cccs3)on2)cc1`, the inhibition was 5.25% (inactive).

On to `CCN1C(=O)C(CC(=O)Nc2cc(C)ccc2C)SC1=Nc1ccc(S(N)(=O)=O)cc1` (stereo not given), for which the inhibition is 6.51% (inactive).

Consider `COc1cc(NC(=O)c2cc(-c3ccc(F)cc3OC(C)C)n[nH]2)cc(OC)c1OC`, for which the inhibition was 47.6% (inactive).

Regarding `O=C(CCNC(=O)Cn1ccc2ccccc2c1=O)NCCC1=CCCCC1`, the inhibition is -24.7% (inactive).
